Test results as given in ChEMBL document CHEMBL1156952, “Synthesis and biological evaluations of novel bendazac lysine analogues as potent anticataract agents” (Bioorg Med Chem Lett, 2010).
Values after ≈ are worked out from the molar mass of the structure shown.

What was measured:
[1] = Anticataract activity against FeCl3/H2O2-induced cataract in rabbit lens assessed as middle degree of opacificaion at 0.5 mM treated 1 hr before FeCl3/H2O2 challenge measured after 24 hrs; assay type: functional, Oryctolagus cuniculus, Lens of camera-type eye
[2] = Anticataract activity against FeCl3/H2O2-induced cataract in rabbit lens assessed as absence of opacificaion at 0.5 mM treated 1 hr before FeCl3/H2O2 challenge measured after 24 hrs; assay type: functional, Oryctolagus cuniculus, Lens of camera-type eye
[3] = Anticataract activity against FeCl3/H2O2-induced cataract in rat lens assessed as absence of opacificaion at 0.5 mM treated 1 hr before FeCl3/H2O2 challenge measured after 24 hrs; assay type: functional, Lens of camera-type eye
In short: (§1)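 Isolated rat lenses were cultured in DMEM and challenged with FeCl3 (0.02%) plus H2O2 (0.5%). Compounds were added at 0.5 mM to the medium of transparent lenses, with a challenged, untreated control. Lenses were scored as the percentage at each opacification grade (−, +, ++, +++).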

[4] = Anticataract activity against FeCl3/H2O2-induced cataract in rat lens assessed as extensive mature nuclear opacity at 0.5 mM treated 1 hr before FeCl3/H2O2 challenge measured after 24 hrs; assay type: functional, Lens of camera-type eye; in short: as §1
[5] = Anticataract activity against FeCl3/H2O2-induced cataract in rabbit lens assessed as extensive mature nuclear opacity at 0.5 mM treated 1 hr before FeCl3/H2O2 challenge measured after 24 hrs; assay type: functional, Oryctolagus cuniculus, Lens of camera-type eye
[6] = Aqueous solubility of the compound; assay type: physicochemical; details: water (aqueous)
[7] = Anticataract activity against FeCl3/H2O2-induced cataract in rabbit lens assessed as slight degree of opacificaion at 0.5 mM treated 1 hr before FeCl3/H2O2 challenge measured after 24 hrs; assay type: functional, Oryctolagus cuniculus, Lens of camera-type eye
[8] = Anticataract activity against FeCl3/H2O2-induced cataract in rat lens assessed as slight degree of opacificaion at 0.5 mM treated 1 hr before FeCl3/H2O2 challenge measured after 24 hrs; assay type: functional, Lens of camera-type eye; in short: as §1
[9] = Anticataract activity against FeCl3/H2O2-induced cataract in rat lens assessed as middle degree of opacificaion at 0.5 mM treated 1 hr before FeCl3/H2O2 challenge measured after 24 hrs; assay type: functional, Lens of camera-type eye; in short: as §1
[10] = Anticataract activity against FeCl3/H2O2-induced cataract in rabbit lens assessed as middle degree of opacificaion at 10 mM treated 1 hr before FeCl3/H2O2 challenge measured after 24 hrs; assay type: functional, Oryctolagus cuniculus, Lens of camera-type eye
[11] = Anticataract activity against FeCl3/H2O2-induced cataract in rabbit lens assessed as extensive mature nuclear opacity at 15 mM treated 1 hr before FeCl3/H2O2 challenge measured after 24 hrs; assay type: functional, Oryctolagus cuniculus, Lens of camera-type eye
[12] = Anticataract activity against FeCl3/H2O2-induced cataract in rabbit lens assessed as absence of opacificaion at 10 mM treated 1 hr before FeCl3/H2O2 challenge measured after 24 hrs; assay type: functional, Oryctolagus cuniculus, Lens of camera-type eye
[13] = Anticataract activity against FeCl3/H2O2-induced cataract in rabbit lens assessed as middle degree of opacificaion at 15 mM treated 1 hr before FeCl3/H2O2 challenge measured after 24 hrs; assay type: functional, Oryctolagus cuniculus, Lens of camera-type eye
[14] = Anticataract activity against FeCl3/H2O2-induced cataract in rabbit lens assessed as extensive mature nuclear opacity at 10 mM treated 1 hr before FeCl3/H2O2 challenge measured after 24 hrs; assay type: functional, Oryctolagus cuniculus, Lens of camera-type eye
[15] = Anticataract activity against FeCl3/H2O2-induced cataract in rabbit lens assessed as slight degree of opacificaion at 5 mM treated 1 hr before FeCl3/H2O2 challenge measured after 24 hrs; assay type: functional, Oryctolagus cuniculus, Lens of camera-type eye
[16] = Anticataract activity against FeCl3/H2O2-induced cataract in rabbit lens assessed as slight degree of opacificaion at 10 mM treated 1 hr before FeCl3/H2O2 challenge measured after 24 hrs; assay type: functional, Oryctolagus cuniculus, Lens of camera-type eye
[17] = Anticataract activity against FeCl3/H2O2-induced cataract in rabbit lens assessed as absence of opacificaion at 15 mM treated 1 hr before FeCl3/H2O2 challenge measured after 24 hrs; assay type: functional, Oryctolagus cuniculus, Lens of camera-type eye
[18] = Anticataract activity against FeCl3/H2O2-induced cataract in rabbit lens assessed as slight degree of opacificaion at 15 mM treated 1 hr before FeCl3/H2O2 challenge measured after 24 hrs; assay type: functional, Oryctolagus cuniculus, Lens of camera-type eye
[19] = Anticataract activity against FeCl3/H2O2-induced cataract in rabbit lens assessed as absence of opacificaion at 5 mM treated 1 hr before FeCl3/H2O2 challenge measured after 24 hrs; assay type: functional, Oryctolagus cuniculus, Lens of camera-type eye
[20] = Anticataract activity against FeCl3/H2O2-induced cataract in rabbit lens assessed as extensive mature nuclear opacity at 5 mM treated 1 hr before FeCl3/H2O2 challenge measured after 24 hrs; assay type: functional, Oryctolagus cuniculus, Lens of camera-type eye
[21] = Anticataract activity against FeCl3/H2O2-induced cataract in rabbit lens assessed as middle degree of opacificaion at 5 mM treated 1 hr before FeCl3/H2O2 challenge measured after 24 hrs; assay type: functional, Oryctolagus cuniculus, Lens of camera-type eye
Oryctolagus cuniculus [22] = species on record: Oryctolagus cuniculus; test: Induction of water-solvent protein level in rabbit lens homogenates at 5 mM (Rvb= 7.40 +/-0.73 mg/mL); assay type: functional, tissue-based; details: Lens of camera-type eye
In short: (§2)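 Rabbit lenses were cultured in DMEM under FeCl3 (0.02%) plus H2O2 (2%) challenge, with compound at 5, 10 or 15 mM in the medium. Each group's lenses were then homogenized. Water-soluble protein, total antioxidant capacity and malondialdehyde were each measured in the homogenate with a reagent kit.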

Oryctolagus cuniculus [23] = species on record: Oryctolagus cuniculus; test: Induction of total-antioxidant capacity level in rabbit lens homogenates at 5 mM (Rvb= 0.04 u/mg); assay type: functional, tissue-based; details: Lens of camera-type eye; in short: as §2
Oryctolagus cuniculus [24] = species on record: Oryctolagus cuniculus; test: Reduction of malondialdehyde level in rabbit lens homogenates at 5 mM (Rvb= 0.46 +/-0.27 nmol/mg); assay type: functional, tissue-based; details: Lens of camera-type eye; in short: as §2
Oryctolagus cuniculus [25] = species on record: Oryctolagus cuniculus; test: Reduction of malondialdehyde level in rabbit lens homogenates at 15 mM (Rvb= 0.46 +/-0.27 nmol/mg); assay type: functional, tissue-based; details: Lens of camera-type eye; in short: as §2
Oryctolagus cuniculus [26] = species on record: Oryctolagus cuniculus; test: Anticataract activity against FeCl3/H2O2-induced cataract in rabbit lens treated 1 hr before FeCl3/H2O2 challenge measured after 24 hrs; assay type: functional, tissue-based; details: Lens of camera-type eye
Oryctolagus cuniculus [27] = species on record: Oryctolagus cuniculus; test: Reduction of malondialdehyde level in rabbit lens homogenates at 10 mM (Rvb= 0.46 +/-0.27 nmol/mg); assay type: functional, tissue-based; details: Lens of camera-type eye; in short: as §2
Oryctolagus cuniculus [28] = species on record: Oryctolagus cuniculus; test: Induction of total-antioxidant capacity level in rabbit lens homogenates at 10 mM (Rvb= 0.04 u/mg); assay type: functional, tissue-based; details: Lens of camera-type eye; in short: as §2
Oryctolagus cuniculus [29] = species on record: Oryctolagus cuniculus; test: Induction of total-antioxidant capacity level in rabbit lens homogenates at 15 mM (Rvb= 0.04 u/mg); assay type: functional, tissue-based; details: Lens of camera-type eye; in short: as §2

NCCCC[C@H](N)C(=O)O.O=C(O)C(Oc1nn(Cc2cccc(Cl)c2)c2ccccc12)C(=O)O
Activity [1]: 35%
Activity [2]: 0%
Activity [3]: 0%
Activity [4]: 15%
Activity [5]: 65%
solubility [6]: 195 mg/mL
Activity [7]: 0%
Activity [8]: 55%
Activity [9]: 30%

O=C([O-])C(Oc1nn(Cc2ccc(Cl)cc2)c2ccccc12)C(=O)[O-].[K+].[K+]
solubility [6]: < 1 mg/mL

N[C@@H](Cc1c[nH]cn1)C(=O)O.O=C(O)C(Oc1nn(Cc2cccc(Cl)c2)c2ccccc12)C(=O)O
solubility [6]: 115 mg/mL

N[C@@H](Cc1c[nH]cn1)C(=O)O.O=C(O)C(Oc1nn(Cc2ccccc2)c2ccccc12)C(=O)O [listing 1 of 2 here]
Activity [1]: 35%
Activity [10]: 0%
Activity [2]: 0%
Activity [11]: 0%
Activity [3]: 0%
Activity [12]: 90%
Activity [4]: 0%
Activity [13]: 0%
Activity [5]: 0%
Activity [14]: 0%
Activity [15]: 70%
solubility [6]: 180 mg/mL
Activity [7]: 65%
Activity [16]: 10%
Activity [17]: 100%
Activity [18]: 0%
Activity [8]: 85%
Activity [9]: 15%
Activity [19]: 30%
Activity [20]: 0%
Activity [21]: 0%

Cc1ccc(Cn2nc(OC(C(=O)O)C(=O)O)c3ccccc32)cc1.NCCCC[C@H](N)C(=O)O
solubility [6]: 57.4 mg/mL

NCCCC[C@H](N)C(=O)O.O=C(O)COc1nn(Cc2ccccc2)c2ccccc12 [BENDAZAC LYSINE]
Activity [1]: 25%
Activity [10]: 15%
Activity [2]: 0%
Activity [3]: 0%
Activity [12]: 20%
Activity [4]: 5%
Activity [5]: 0%
Activity [14]: 0%
solubility [6]: 93.8 mg/mL
Activity [7]: 75%
Activity [16]: 65%
Activity [8]: 55%
Activity [9]: 40%

O=C(O)C(Oc1nn(Cc2ccc(Cl)cc2)c2ccccc12)C(=O)O
solubility [6]: < 1 mg/mL

O=C(O)C(Oc1nn(Cc2cccc(Cl)c2)c2ccccc12)C(=O)O
solubility [6]: < 1 mg/mL

O=C(O)COc1nn(Cc2ccccc2)c2ccccc12
WSP level (Oryctolagus cuniculus [22]): 9.34 mg/mL
T-AOC level (Oryctolagus cuniculus [23]): 0.17 U/mg
MDA level (Oryctolagus cuniculus [24]): 0.22 nmol/mg

N[C@@H](Cc1c[nH]cn1)C(=O)O.O=C(O)C(Oc1nn(Cc2ccccc2)c2ccccc12)C(=O)O [listing 2 of 2 here]
MDA level (Oryctolagus cuniculus [25]): 0.08 nmol/mg
Activity (Oryctolagus cuniculus [26]): Dose-dependent effect
MDA level (Oryctolagus cuniculus [27]): 0.03 nmol/mg
T-AOC level (Oryctolagus cuniculus [28]): 0.64 U/mg
T-AOC level (Oryctolagus cuniculus [29]): 0.34 U/mg
WSP level (Oryctolagus cuniculus [22]): 13 mg/mL
T-AOC level (Oryctolagus cuniculus [23]): 0.21 U/mg
MDA level (Oryctolagus cuniculus [24]): 0.04 nmol/mg

NCCCC[C@H](N)C(=O)O.O=C(O)C(Oc1nn(Cc2ccc(Cl)cc2)c2ccccc12)C(=O)O
solubility [6]: 312 mg/mL

O=C([O-])C(Oc1nn(Cc2cccc(Cl)c2)c2ccccc12)C(=O)[O-].[K+].[K+]
solubility [6]: < 1 mg/mL

Cc1ccc(Cn2nc(OC(C(=O)O)C(=O)O)c3ccccc32)cc1.N[C@@H](Cc1c[nH]cn1)C(=O)O
solubility [6]: 71 mg/mL

O=C(O)COc1nn(Cc2ccccc2)c2ccccc12 [BENDAZAC]
solubility [6]: < 1 mg/mL

N[C@@H](Cc1c[nH]cn1)C(=O)O.O=C(O)C(Oc1nn(Cc2cccc(F)c2)c2ccccc12)C(=O)O
solubility [6]: 56.6 mg/mL

Cc1ccc(Cn2nc(OC(C(=O)[O-])C(=O)[O-])c3ccccc32)cc1.[Na+].[Na+]
solubility [6]: < 1 mg/mL

Cc1ccc(Cn2nc(OC(C(=O)O)C(=O)O)c3ccccc32)cc1
solubility [6]: < 1 mg/mL

O=C([O-])C(Oc1nn(Cc2ccccc2)c2ccccc12)C(=O)[O-].[Na+].[Na+]
Activity [1]: 40%
Activity [2]: 0%
Activity [3]: 0%
Activity [4]: 0%
Activity [5]: 0%
solubility [6]: 3 mg/mL
Activity [7]: 60%
Activity [8]: 80%
Activity [9]: 20%

NCCCC[C@H](N)C(=O)O.O=C(O)C(Oc1nn(Cc2ccccc2)c2ccccc12)C(=O)O
Activity [1]: 35%
Activity [2]: 0%
Activity [3]: 0%
Activity [4]: 15%
Activity [5]: 35%
solubility [6]: 123 mg/mL
Activity [7]: 30%
Activity [8]: 15%
Activity [9]: 70%

O=C(O)C(Oc1nn(Cc2cccc(F)c2)c2ccccc12)C(=O)O
solubility [6]: 2 mg/mL (≈ 5.81 mM)

Cc1ccc(Cn2nc(OC(C(=O)[O-])C(=O)[O-])c3ccccc32)cc1.[K+].[K+]
solubility [6]: < 1 mg/mL

O=C([O-])C(Oc1nn(Cc2cccc(F)c2)c2ccccc12)C(=O)[O-].[K+].[K+]
solubility [6]: 2.4 mg/mL

O=C(O)C(Oc1nn(Cc2ccccc2)c2ccccc12)C(=O)O
solubility [6]: < 1 mg/mL

O=C([O-])C(Oc1nn(Cc2cccc(Cl)c2)c2ccccc12)C(=O)[O-].[Na+].[Na+]
solubility [6]: 1.2 mg/mL

O=C([O-])C(Oc1nn(Cc2cccc(F)c2)c2ccccc12)C(=O)[O-].[Na+].[Na+]
Activity [1]: 20%
Activity [2]: 0%
Activity [3]: 0%
Activity [4]: 5%
Activity [5]: 0%
solubility [6]: 3.2 mg/mL
Activity [7]: 80%
Activity [8]: 60%
Activity [9]: 35%

O=C([O-])C(Oc1nn(Cc2ccccc2)c2ccccc12)C(=O)[O-].[K+].[K+]
Activity [1]: 40%
Activity [2]: 0%
Activity [3]: 0%
Activity [4]: 50%
Activity [5]: 30%
solubility [6]: 2.2 mg/mL
Activity [7]: 30%
Activity [8]: 0%
Activity [9]: 50%

O=C([O-])C(Oc1nn(Cc2ccc(Cl)cc2)c2ccccc12)C(=O)[O-].[Na+].[Na+]
solubility [6]: < 1 mg/mL

N[C@@H](Cc1c[nH]cn1)C(=O)O.O=C(O)C(Oc1nn(Cc2ccc(Cl)cc2)c2ccccc12)C(=O)O
solubility [6]: 51 mg/mL

NCCCC[C@H](N)C(=O)O.O=C(O)C(Oc1nn(Cc2cccc(F)c2)c2ccccc12)C(=O)O
Activity [3]: 0%
Activity [4]: 0%
solubility [6]: 134 mg/mL
Activity [8]: 55%
Activity [9]: 45%
